An excerpt weighted towards active compounds, which were near 2.4% of everything screened.
PAD4 inh: PAD4 (human) enzyme inhibition; Q9UM07; recombinant PAD4, RCA probe fluorescence polarization; inhibition, % at 6.36 µM; 330,000 tested, 0.41% active;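 active = percent inhibition above a cutoff equal to the mean of all tested compounds plus 3 SD, cut at about 15% in these data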
Target sequence (Q9UM07 whole entry, looked up): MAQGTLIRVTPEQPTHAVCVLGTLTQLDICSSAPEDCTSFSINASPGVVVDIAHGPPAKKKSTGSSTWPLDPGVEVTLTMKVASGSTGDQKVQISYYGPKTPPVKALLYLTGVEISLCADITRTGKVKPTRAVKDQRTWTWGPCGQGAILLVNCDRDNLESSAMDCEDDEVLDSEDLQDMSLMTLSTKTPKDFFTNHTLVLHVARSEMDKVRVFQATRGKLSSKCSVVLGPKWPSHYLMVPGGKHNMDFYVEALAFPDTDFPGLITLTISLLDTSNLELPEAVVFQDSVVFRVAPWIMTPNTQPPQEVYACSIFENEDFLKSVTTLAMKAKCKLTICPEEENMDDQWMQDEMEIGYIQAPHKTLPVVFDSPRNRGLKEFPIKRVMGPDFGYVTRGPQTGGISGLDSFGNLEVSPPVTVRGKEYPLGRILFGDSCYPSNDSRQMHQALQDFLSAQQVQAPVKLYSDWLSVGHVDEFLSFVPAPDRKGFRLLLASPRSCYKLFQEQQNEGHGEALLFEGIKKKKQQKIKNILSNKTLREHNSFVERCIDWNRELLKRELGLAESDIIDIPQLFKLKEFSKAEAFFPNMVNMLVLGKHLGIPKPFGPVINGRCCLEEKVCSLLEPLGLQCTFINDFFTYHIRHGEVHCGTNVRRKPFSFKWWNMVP
Apaf1 inhib: blocks human Apaf-1 apoptosome activity. AID 489030. inhibition, % at 20 µM. reconstituted apoptosome caspase-3 activity, DEVD-Rh110 fluorescence. O14727. 330,000 tested, 0.71% active; active = inhibition of at least 40% at 20 µM
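System – cell-free apoptosome with Apaf-1, procaspase-3 and caspase-9 · Buffer or medium – pH 7.5 Hepes buffer with CHAPS, BSA, DTT · Also added – cytochrome c with DEVD-Rh110 · Times – 30 min compound preincubation, 50 min activation, room temperature · Technique – Rh110 fluorescence intensity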
GSTO1 inh: blocks human GSTO1 in RBBP9 counter-screen | AID 1974 | recombinant GSTO1, activity-based probe fluorescence polarization | 300,000 tested, 1.1% active | inhibition, % at 5.96 µM | P78417;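 active = inhibition above the campaign mean inhibition plus 3 SD, cut at about 35% in these data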
SIAE inh: blocks human sialic acid acetylesterase; Q9HAT2; SIAE FP-Rh probe binding, fluorescence polarization; inhibition, % at 9.66 µM; 370,000 tested, 0.69% active; AID 1053197;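 active = inhibition above a cutoff: mean of compounds within the control limits plus 3 SD of those, cut at about 17% in these data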
TCR CD3 inh: blocks the human TCR-CD3 interaction | TAMRA-labeled TCR probe fluorescence, biochemical | inhibition, % at 9.4 µM | 360,000 tested, 0.37% active | AID 651800; in the data active = inhibition above about 19%;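 also: recombinant mutant TCR 2C K166C tagged with TAMRA read by polarization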
TDP2 inh: TDP2 (human) inhibition, absorbance primary screen | O95551 | recombinant TDP2, T5PNP hydrolysis, p-nitrophenol absorbance 415 nm | inhibition, % at 12.8 µM | 370,000 tested, 0.34% active | AID 720702;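 active = inhibition above the mean of all tested compounds plus 3 SD, set per campaign, cut at about 25% in these data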
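Incubation: 2 h at 37 °C; Test system: recombinant human TDP2; Quantity: enzyme 120 nM; Read-out basis: percent inhibition; Medium: 50 mM Tris-HCl pH 7.5 with Mg2+, KCl, DTT, BSA; Repeats: single replicate; Compound: 12.8 µM single point, 1% DMSO; Signal: epi absorbance; Reagent: 5 mM T5PNP chromogenic substrate; Benchmarks: no-enzyme high, DMSO-plus-enzyme low.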
SIAE confirm: human SIAE inhibition, confirmation; SIAE FP-Rh activity-based probe, fluorescence polarization; inhibition, % at 9.66 µM; 2,300 tested, 13% active; shares compounds with SIAE inh;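 active = mean inhibition of the replicates above the hit cutoff set in the primary screen, cut at about 17% in these data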;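 also: inhibitors lower polarization as more probe stays unbound to SIAE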
Of the large screens only hits and unclear results are named; the others gave an inactive call (follow-up assays come after a bar, where shown); ! = not confirmed by another sample.

CC(=O)N/C(=C\c1ccc(C)cc1)C(=O)O	none
CCOC(=O)CC1=C(C#N)C(c2cccnc2)C(C(=O)OCC)=C(N)O1 (stereo not given)	none
CN(/N=C/c1ccc(O)cc1O)c1ncc(C(F)(F)F)cc1Cl	SIAE inh 19 | SIAE confirm inactive
Cc1ccc(SCc2nnc(NC(=O)c3ccccc3)s2)cc1	none
CN=Cc1sc2ccccc2c1O	none
Cc1cccc(C)c1NC(=S)NCc1ccccc1	none
COc1ccc(S(=O)(=O)Nc2cc3c4c(c2)CCN4C(=O)CC3)cc1	SIAE inh 17 | SIAE confirm inactive
O=[N+]([O-])c1ccc(Oc2ccc(S(=O)(=O)Nc3ccccc3)cc2)cc1	none (no result: SIAE inh, TCR CD3 inh, TDP2 inh)
O=C(COC(=O)c1cnccn1)N=c1sccn1Cc1ccccc1Cl	SIAE inh 20 | SIAE confirm inactive
O=C(Nc1ccc2c(c1)CCC2)c1cc(F)cc(F)c1	none (no result: GSTO1 inh)
CC(=O)Nc1cc(NC(C)=O)cc(C(=O)NCC2(N3CCOCC3)CCCCC2)c1	SIAE inh 21 (no result: PAD4 inh, GSTO1 inh) | SIAE confirm inactive
CCOc1cc(S(=O)(=O)n2nc(C)cc2C)ccc1Br	none
S=C(NNc1ccnc2cc(Cl)ccc12)Nc1ccccc1Cl	SIAE inh 24 | SIAE confirm 20
CN(C)Cc1c(O)ccc2occ(C(=O)c3ccc(F)cc3)c12	SIAE inh 22 | SIAE confirm inactive
CCCC(=O)NC(c1ccc(OC)c(OC)c1)c1cc(Cl)c2cccnc2c1O (stereo not given)	SIAE inh 20 | SIAE confirm inactive
Cc1cc(Nc2ccccc2)n(-c2ccc(C(=O)O)cc2)n1	SIAE inh 23 | SIAE confirm inactive
C=CCOc1ccccc1CN(CCc1ccccc1)C(=O)c1cccc(S(C)(=O)=O)c1	none
CC(=O)Nc1ccc(OCc2cn(CC(=O)c3ccc(O)cc3)nn2)cc1	SIAE inh 21 (no result: PAD4 inh, Apaf1 inhib, GSTO1 inh) | SIAE confirm inactive
Cc1cccc(NC(=O)CN2C(=O)N/C(=C/c3cc(C)n(C(C)C)c3C)C2=O)c1	SIAE inh 23 | SIAE confirm inactive
COc1ccc(C(=O)n2c(N)nc3ccccc32)cc1OC	none
COC(=O)c1ccccc1N(C)S(=O)(=O)c1cc2c3c(c1)CCC(=O)N3CCC2	SIAE inh 32 | SIAE confirm inactive
CC(=O)Oc1ccccc1C(=O)C=Cc1cccc([N+](=O)[O-])c1	none (no result: PAD4 inh, Apaf1 inhib, GSTO1 inh)
O=C(Nc1cccc(-c2csc(Nc3ccccc3)n2)c1)c1cc([N+](=O)[O-])cc(C(F)(F)F)c1	SIAE inh 32 | SIAE confirm inactive
COc1cc(C(=O)Nc2scc(-c3ccc(C)cc3)c2C(=O)O)cc(OC)c1OC	SIAE inh 41 | SIAE confirm 35
Cc1ccc(OCC(=O)Nc2ccc3c(c2)nc(CCN2CCN(c4ccccn4)CC2)n3C)cc1	none (no result: PAD4 inh, Apaf1 inhib, GSTO1 inh)
COc1ccccc1OCCSc1nc2ccccc2n1CC(N)=O	SIAE inh 17 | SIAE confirm inactive
Oc1c(C=C2N=c3ccccc3=N2)sc(=S)n1-c1ccc(F)cc1	SIAE inh 18! | SIAE confirm inactive
O=C1c2ccccc2C(=O)N1CC(=O)N1c2ccccc2CCc2ccccc21	none
Cc1ccc(NS(=O)(=O)c2ccc(N3CCN(c4ccc(O)cc4)CC3)c([N+](=O)[O-])c2)c(C)c1	SIAE inh 18 | SIAE confirm inactive
COc1cccc(Nc2nc(-c3cccc(N4C(=O)c5ccccc5C4=O)c3)cs2)c1	SIAE inh 24 | SIAE confirm inactive
O=C(Nc1ccc(F)cc1)c1cc(Cl)sc1Cl	none
CCN1CCN(CCC(=O)Nc2cc(OC)ccc2OC)CC1	SIAE inh 20 | SIAE confirm inactive
Cc1nn(Cc2ccc(Cl)cc2)c(C)c1NC(=O)C(c1ccccc1)c1ccccc1	none
O=C1CSC(c2cn(-c3ccccc3)nc2-c2ccccc2)N1Cc1ccco1 (stereo not given)	none
COc1ccc(NS(=O)(=O)c2cccc(NC(=O)NC3CCCCC3)c2)cc1	none
S=C(Nc1ccc2nsnc2c1)NC1CCCCC1	SIAE inh 19 | SIAE confirm inactive
Cn1c(CCN2CCN(c3ccccn3)CC2)nc2cc(NC(=O)COc3ccccc3)ccc21	SIAE inh 70 | SIAE confirm inactive
C/C(=N\Nc1cccc(Cl)c1)C1(C)N(O)C(C)(C)C(c2ccco2)=[N+]1[O-] (stereo not given)	none
CN(C)N1C(N)=C(C#N)C(c2ccccc2F)C2=C1CC(C)(C)CC2=O (stereo not given)	SIAE inh 25 | SIAE confirm inactive
Cc1ccc(N2C(=O)CSCC2=O)cc1	none
CCN(Cc1ccccc1)C(=O)C1CCN(CC2CC=CCC2)CC1 (stereo not given)	SIAE inh 22 | SIAE confirm inactive
COc1cccc(NC(=O)COc2ccc(C(=S)N3CCN(C)CC3)cc2OC)c1	none
COc1ccc(NC(=O)Cc2ccsc2)c(OC)c1	SIAE inh 18 | SIAE confirm inactive
NC(=O)CSc1nc(C2CC2)nc2sc3c(c12)CCCC3	none
C/C(=N\NC(=O)c1c[nH]c2ccccc12)c1ccc(C)o1	none
COc1ccc(-c2nc(S(=O)(=O)c3ccccc3)c(N3CCCC3)o2)cc1	none (no result: PAD4 inh, Apaf1 inhib, GSTO1 inh)
CC(C)CN1C(=O)C(=O)N(CC(=O)N(C)CC(=O)Nc2ccc(F)cc2)C1=O	SIAE inh 20 (no result: GSTO1 inh) | SIAE confirm inactive
O=C(O)c1cccc(NS(=O)(=O)c2ccc(Cl)c(C(=O)O)c2)c1	SIAE inh 18 | SIAE confirm inactive
O=C(Nc1ccccc1)N1CCNCC1	none
Cc1ccc(Cl)cc1NC(=O)CN1C(=O)NC2(CCCCCC2)C1=O	SIAE inh 45 (no result: GSTO1 inh) | SIAE confirm inactive
C[C@H](NC(=O)[C@@H]1Cc2ccccc2CN1)C(=O)Nc1ccc2c(c1)OCO2	none
CCCCn1c(=O)[nH]c2nc3cc(N)ccc3nc2c1=O	SIAE inh 31, TCR CD3 inh 21 (no result: Apaf1 inhib) | SIAE confirm inactive
COc1cc(C(=O)Nc2ccc(N3CCN(C(=O)c4ccc(C)cc4)CC3)cc2)cc(OC)c1OC	SIAE inh 21 | SIAE confirm inactive
COCCNc1nc(NCC2CCCCC2)c2sc(-c3ccccc3)cc2n1	SIAE inh 20 (no result: PAD4 inh, Apaf1 inhib, GSTO1 inh) | SIAE confirm 32
COc1ccc(CCN2C(=O)CC(C(N)=O)SC2=Nc2ccccc2)cc1 (stereo not given)	none
O=C(N/N=C/c1cccc([N+](=O)[O-])c1)c1cccc2cc[nH]c12	none
